Data set [1] has as its target Serine/threonine-protein kinase B-raf (Homo sapiens) (UniProt P15056). The experiment in a line: Inhibition of BRAF (unknown origin) at 1 ug/ml relative to control.
Data set [2] addresses Protein kinase C (PKC) (Homo sapiens) (UniProt O94806+P41743+P17252+P05129+Q05655+P05771+Q05513+Q02156+P24723+Q15139+Q04759). Put plainly: Inhibition of PKC (unknown origin) at 1 ug/ml relative to control. The method, boiled down: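 Fixed-concentration screen at 1 µg/mL with a Z'-LYTE kinase assay kit.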
Data set [3] has as its target T1, Aurora kinase A (Homo sapiens) (UniProt O14965).
T1 sequence (whole entry): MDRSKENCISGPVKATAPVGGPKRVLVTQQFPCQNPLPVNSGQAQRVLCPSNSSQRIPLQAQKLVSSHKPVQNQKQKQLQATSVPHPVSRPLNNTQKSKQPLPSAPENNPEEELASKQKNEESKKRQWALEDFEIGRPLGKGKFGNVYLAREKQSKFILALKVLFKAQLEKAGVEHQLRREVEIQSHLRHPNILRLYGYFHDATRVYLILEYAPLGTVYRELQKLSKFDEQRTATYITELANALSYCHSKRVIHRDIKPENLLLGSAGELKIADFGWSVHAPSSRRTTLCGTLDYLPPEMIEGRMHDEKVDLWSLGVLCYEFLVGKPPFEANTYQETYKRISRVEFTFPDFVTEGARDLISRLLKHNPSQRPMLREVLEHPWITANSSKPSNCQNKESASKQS
Put plainly: Inhibition of human full length Aurora A at 1 ug/ml by Z'-LYTE assay.

The next data set concerns KB. The experiment in a line: Antiproliferative activity against human KB cells after 72 hrs by MTT assay. Type of data set: functional, cell-based. The method, boiled down: (§1)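 Cells grown in RPMI-1640 with heat-inactivated 10% FBS, penicillin 100 units/mL and streptomycin 100 μg/mL, at 37 °C under 20% O2, 5% CO2. Compounds dissolved in DMSO at 10.0 mg/mL (stock), then diluted. Cells were plated for 24 h, exposed to a range of concentrations for 72 h, and viability was read by MTT. IC50 is 50% absorbance inhibition versus control cells; means of three experiments.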

Data set [4] is described as follows: Apparent permeability across apical to basolateral side in MDCK cells by HPLC. Type of data set: ADME, cell-based, Canis lupus familiaris. As to conditions: dog.
Data set [5] has as its target T2, Inhibitor of nuclear factor kappa-B kinase subunit beta (Homo sapiens) (UniProt O14920).
T2 sequence (whole entry): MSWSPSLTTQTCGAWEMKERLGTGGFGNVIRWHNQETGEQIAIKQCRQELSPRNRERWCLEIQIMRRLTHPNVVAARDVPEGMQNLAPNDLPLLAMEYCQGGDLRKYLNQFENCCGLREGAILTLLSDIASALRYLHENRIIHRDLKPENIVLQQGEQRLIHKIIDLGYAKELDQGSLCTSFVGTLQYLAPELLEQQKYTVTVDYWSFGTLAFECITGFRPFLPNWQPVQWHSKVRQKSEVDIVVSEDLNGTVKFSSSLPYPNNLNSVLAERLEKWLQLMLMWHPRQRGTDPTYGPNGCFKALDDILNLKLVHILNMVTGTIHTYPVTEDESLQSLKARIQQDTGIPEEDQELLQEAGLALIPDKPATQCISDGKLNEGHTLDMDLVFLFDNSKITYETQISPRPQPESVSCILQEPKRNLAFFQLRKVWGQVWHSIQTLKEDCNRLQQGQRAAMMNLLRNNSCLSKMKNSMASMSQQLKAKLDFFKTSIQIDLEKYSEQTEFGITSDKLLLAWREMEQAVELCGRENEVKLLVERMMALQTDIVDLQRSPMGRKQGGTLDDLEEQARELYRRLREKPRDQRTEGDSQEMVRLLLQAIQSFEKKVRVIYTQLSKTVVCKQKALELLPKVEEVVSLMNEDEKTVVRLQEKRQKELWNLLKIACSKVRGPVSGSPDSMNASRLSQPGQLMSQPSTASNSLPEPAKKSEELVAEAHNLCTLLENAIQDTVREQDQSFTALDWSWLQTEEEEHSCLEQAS
The experiment in a line: Inhibition of IKKbeta (unknown origin) at 1 ug/ml relative to control.

A short description of data set [6]: Antiproliferative activity against human HCT116 cells after 72 hrs by MTT assay. The following applies: HCT-116, 72 h. Type of data set: functional, cell-based. The method, boiled down:
as §1
In general terms: Tetrazolium dyes change colour on reduction, which living cells bring about.

Data set [7] in a line: Antiproliferative activity against human HL60 cells after 72 hrs by MTT assay. The following applies: HL-60, 72 h. Type of data set: functional, cell-based. The procedure, abridged: as §1
In data set [8] the target is Dual specificity mitogen-activated protein kinase kinase 1 (Homo sapiens) (UniProt Q02750). The experiment in a line: Inhibition of MEK1 (unknown origin) at 1 ug/ml relative to control.
The nature of data set [9]: Antiproliferative activity against human SMMC7721 cells after 72 hrs by MTT assay. Type of data set: functional, cell-based. As to conditions: SMMC-7721, 72 h. The method, boiled down: as §1
Data set [10] addresses T3, Serine/threonine-protein kinase Chk1 (Homo sapiens) (UniProt O14757).
T3 sequence (whole entry): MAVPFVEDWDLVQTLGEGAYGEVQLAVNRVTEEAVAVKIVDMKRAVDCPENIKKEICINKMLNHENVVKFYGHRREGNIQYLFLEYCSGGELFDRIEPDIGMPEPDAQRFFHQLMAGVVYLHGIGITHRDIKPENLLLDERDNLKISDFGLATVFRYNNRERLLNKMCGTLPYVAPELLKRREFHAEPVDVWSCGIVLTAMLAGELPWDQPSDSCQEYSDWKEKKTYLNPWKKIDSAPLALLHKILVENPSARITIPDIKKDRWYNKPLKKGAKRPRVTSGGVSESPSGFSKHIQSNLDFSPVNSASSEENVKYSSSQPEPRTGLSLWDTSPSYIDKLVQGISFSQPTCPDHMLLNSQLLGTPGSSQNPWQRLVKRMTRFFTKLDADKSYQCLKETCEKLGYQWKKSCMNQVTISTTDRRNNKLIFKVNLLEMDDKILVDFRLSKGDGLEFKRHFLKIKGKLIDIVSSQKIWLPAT
The experiment in a line: Inhibition of CHK1 (unknown origin) at 1 ug/ml relative to control. The procedure, abridged:
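Fixed-concentration screen at 1 µg/mL using the luminescent ADP-Glo assay.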

The target of another data set is T4, Aurora kinase A (Homo sapiens, UniProt O14965).
T4 sequence (O14965 whole entry): T1 sequence (whole entry)
The experiment in a line: Inhibition of human full length Aurora A by Z'-LYTE assay.

In data set [11] the target is Cyclin-dependent kinase 2 (Homo sapiens) (UniProt P24941). Put plainly: Inhibition of CDK2 (unknown origin) at 1 ug/ml relative to control.
A further data set concerns A549. The experiment in a line: Antiproliferative activity against human A549 cells after 72 hrs by MTT assay. Type of data set: functional, cell-based. As to conditions: A549, 72 h.
For data set [12], the target named is Glycogen synthase kinase-3 beta (Homo sapiens) (UniProt P49841). The experiment in a line: Inhibition of GSK3beta (unknown origin) at 1 ug/ml relative to control.
Data set [13] concerns the target Cell division cycle 7-related protein kinase (Homo sapiens) (UniProt O00311). Put plainly: Inhibition of CDC7 (unknown origin).
The test system of data set [14] is HCT-116. Put plainly: Induction of apoptosis in human HCT116 cells at 200 nM after 24 hrs by FACS analysis relative to control. Type of data set: functional. Background: In flow cytometry, cells or beads pass a laser one at a time.
Data set [15] in a line: Cell cycle arrest in human HCT116 cells assessed as accumulation at G2/M phase at 200 nM after 24 hrs by FACS analysis. Type of data set: functional, cell-based. As to conditions: HCT-116.
The nature of data set [16]: Cell cycle arrest in human HCT116 cells assessed as accumulation at G2/M phase after 24 hrs by FACS analysis. Type of data set: functional, cell-based. The following applies: HCT-116.
Data set [17] deals with HCT-116. The experiment in a line: Ratio of taxol IC50 to compound IC50 for human HCT116 cells. Type of data set: functional.

Each structure is given as a SMILES string. The source made the active and inactive calls. The calls are words filed in the database; no cut-off is given here.

Chain of Serine/threonine-protein kinase B-raf (Homo sapiens) (P15056 whole entry): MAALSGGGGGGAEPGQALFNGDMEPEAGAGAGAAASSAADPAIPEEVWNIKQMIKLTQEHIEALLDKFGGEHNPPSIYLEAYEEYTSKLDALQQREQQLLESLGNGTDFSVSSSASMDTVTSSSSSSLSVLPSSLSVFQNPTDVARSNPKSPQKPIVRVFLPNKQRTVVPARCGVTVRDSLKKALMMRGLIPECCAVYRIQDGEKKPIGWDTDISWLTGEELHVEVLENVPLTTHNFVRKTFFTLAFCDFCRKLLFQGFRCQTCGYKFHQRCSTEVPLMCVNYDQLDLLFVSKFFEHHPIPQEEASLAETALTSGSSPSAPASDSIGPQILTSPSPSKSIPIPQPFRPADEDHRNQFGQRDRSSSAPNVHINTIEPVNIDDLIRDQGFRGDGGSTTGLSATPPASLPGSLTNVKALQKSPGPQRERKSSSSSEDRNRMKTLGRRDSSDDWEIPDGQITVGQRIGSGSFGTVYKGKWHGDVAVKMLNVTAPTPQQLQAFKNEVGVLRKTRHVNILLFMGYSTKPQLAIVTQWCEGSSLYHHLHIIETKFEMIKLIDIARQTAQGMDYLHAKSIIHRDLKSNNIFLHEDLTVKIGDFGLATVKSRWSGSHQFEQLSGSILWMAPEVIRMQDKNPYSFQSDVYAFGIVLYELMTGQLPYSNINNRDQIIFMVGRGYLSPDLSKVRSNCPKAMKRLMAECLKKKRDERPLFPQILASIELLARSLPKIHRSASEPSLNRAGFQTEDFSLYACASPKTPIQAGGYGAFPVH
Chain of Dual specificity mitogen-activated protein kinase kinase 1 (Homo sapiens) (Q02750 whole entry): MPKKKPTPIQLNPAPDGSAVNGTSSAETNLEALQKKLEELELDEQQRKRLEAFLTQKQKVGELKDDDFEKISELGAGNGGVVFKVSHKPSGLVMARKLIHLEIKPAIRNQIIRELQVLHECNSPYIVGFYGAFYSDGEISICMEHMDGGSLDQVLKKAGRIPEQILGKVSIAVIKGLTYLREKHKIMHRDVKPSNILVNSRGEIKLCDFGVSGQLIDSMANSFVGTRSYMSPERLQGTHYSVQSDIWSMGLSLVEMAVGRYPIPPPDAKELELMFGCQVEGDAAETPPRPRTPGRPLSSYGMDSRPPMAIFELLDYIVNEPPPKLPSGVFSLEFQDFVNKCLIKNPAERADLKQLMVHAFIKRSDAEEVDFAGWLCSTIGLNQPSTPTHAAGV
Chain of Glycogen synthase kinase-3 beta (Homo sapiens) (P49841 whole entry, looked up): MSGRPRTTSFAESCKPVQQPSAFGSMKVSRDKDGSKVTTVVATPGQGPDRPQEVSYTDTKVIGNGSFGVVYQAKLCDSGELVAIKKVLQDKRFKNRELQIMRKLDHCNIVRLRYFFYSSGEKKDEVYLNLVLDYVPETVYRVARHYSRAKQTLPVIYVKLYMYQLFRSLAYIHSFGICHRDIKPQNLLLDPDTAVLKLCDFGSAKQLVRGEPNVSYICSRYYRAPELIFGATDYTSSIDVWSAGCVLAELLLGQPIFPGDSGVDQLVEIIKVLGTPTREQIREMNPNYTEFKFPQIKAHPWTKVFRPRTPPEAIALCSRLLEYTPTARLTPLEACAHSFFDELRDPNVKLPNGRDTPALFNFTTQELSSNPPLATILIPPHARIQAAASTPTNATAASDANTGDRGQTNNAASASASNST
Chain of Cell division cycle 7-related protein kinase (Homo sapiens) (O00311 whole entry, looked up): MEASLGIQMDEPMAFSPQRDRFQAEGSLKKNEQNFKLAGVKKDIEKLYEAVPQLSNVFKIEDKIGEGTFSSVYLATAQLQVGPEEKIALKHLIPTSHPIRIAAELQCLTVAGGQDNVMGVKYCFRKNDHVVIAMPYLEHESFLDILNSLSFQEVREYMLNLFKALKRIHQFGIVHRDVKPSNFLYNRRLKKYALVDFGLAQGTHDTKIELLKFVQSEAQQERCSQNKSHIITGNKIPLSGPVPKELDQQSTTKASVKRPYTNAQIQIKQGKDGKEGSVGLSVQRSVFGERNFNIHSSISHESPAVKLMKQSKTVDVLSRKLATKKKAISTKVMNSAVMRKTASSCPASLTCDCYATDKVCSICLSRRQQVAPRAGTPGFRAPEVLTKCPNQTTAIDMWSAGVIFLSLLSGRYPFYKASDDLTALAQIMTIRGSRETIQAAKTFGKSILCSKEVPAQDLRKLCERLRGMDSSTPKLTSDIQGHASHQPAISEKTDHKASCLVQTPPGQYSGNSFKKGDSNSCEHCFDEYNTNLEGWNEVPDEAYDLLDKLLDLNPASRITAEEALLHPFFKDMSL

For the compound `CN(C(=O)c1ccccc1)c1ccc2[nH]c(-c3n[nH]c4ccccc34)cc2n1`, the inhibition in data set [1] worked out at 11.7%; in data set [2], 5.4%; in data set [3], 95.8%; in data set [5], 8.06%; in data set [8], 3.85%; in data set [10], 8.3%. Also, the inhibition amounted to 28.2% in [11] and 18.6% in data set [12]. The IC50 was 8580 nM with KB; 10600 nM in data set [6]; 4850 nM in [7]; 12500 nM in data set [9]; 32 nM against Aurora kinase A; 13800 nM in the data set with A549. Besides, the Papp A→B in data set [4] worked out at 2.07 ×10⁻⁶ cm/s.

In turn, `N#Cc1ccc2c(-c3cc4cc(CN5CCOCC5)ccc4[nH]3)n[nH]c2c1` showed an IC50 in data set [13] of 11 nM. In other words, the double-digit nanomolar range.

Take `CN(C(=O)Nc1ccccc1)c1ccc2[nH]c(-c3n[nH]c4ccccc34)cc2n1`: the inhibition amounted to 16.4% in [1]; 0.62% in [2]; 75.4% in [3]; 0.55% in data set [5]; 6.64% in data set [8]; 20.5% in [10]. Besides, the inhibition was determined as 13.8% in [11] and 19.3% in data set [12]. The IC50 came out at 32 nM in the data set on KB; 1.3 nM in data set [6]; 8.3 nM in [7]; 280 nM in [9]; 519 nM against Aurora kinase A; 1430 nM in the data set with A549. The Papp A→B in [4] worked out at 6.07 ×10⁻⁶ cm/s. The Activity was 25.4% in the data set on HCT-116 [14] and “Dose-dependent effect” in data set [16]. The result in data set [15] was Active. For the same compound, in the data set on HCT-116 [17], the “Ratio IC50” value stood at 3.

For the compound `CN(C(=O)c1ccc(Cl)cc1)c1ccc2[nH]c(-c3n[nH]c4ccccc34)cc2n1`, the inhibition in data set [1] was determined as 14.4%; in data set [2], 10.6%; in data set [3] it was 95%; in [5] it was 0.94%; in data set [8], 1.98%; in [10], 1%. For the same compound, the inhibition in data set [11] stood at 35.5%; in [12], 27.8%. The IC50 in the data set with KB was found to be 630 nM; in [6] it was 3000 nM; in [7] it was 450 nM; in [9] it was 2420 nM; against Aurora kinase A it was 46 nM; with A549, 2220 nM. For the same compound, the apparent permeability from apical to basolateral (Papp A→B) in data set [4] turned out to be 3.95 ×10⁻⁶ cm/s.

As a reminder, the inhibition is the percentage by which the read-out fell short of the control. For orientation: IC50 means the concentration at which inhibition is half-maximal. Higher therefore signals a need for much substance. Usually Papp A→B stands for the apparent permeability from the apical to the basolateral side of a cell layer.
